One experiment concerns NCI-H460. The experiment can be described thus: Cytotoxicity against human H460 cell line by MTS assay. In kind it is functional, cell-based. The essentials: (§1)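 Cells kept at 37 °C in humidified 5% CO2/95% air and seeded at 700 cells/well (H460) or 27 500 cells/well (HL-60). Log-phase cells were exposed in triplicate to serial drug dilutions for 72 h; stocks in DMSO, PBS or DMF, final organic solvent under 0.1%. MTS/PMS added for 3 h, A490 read. IC50 from sigmoidal dose-response fit; mean of at least three experiments.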
In general terms: Formazan colour is commonly taken as a measure of viable cells.

The next experiment deals with HL-60. As to the kind of experiment: Cytotoxicity against human HL60 cell line by MTS assay. In kind it is functional, cell-based. In short, it runs like this:
as §1

Molecules are shown by their SMILES. A value given as a limit tells only on which side of the number the result lay.

With `CCNC(=O)NCCCCNC(=O)c1cccc2c(NCCN(C)/C(S)=N/C)c3ccccc3nc12`, the IC50 in the experiment on NCI-H460 and with HL-60 was > 100 µM throughout.
For the molecule `C/N=C(\S)N(C)CCNc1c2ccccc2nc2c(C(=O)NCCNC(=O)Nc3ccccc3)cccc12`, the IC50 was 31.9 µM in the experiment on NCI-H460 and > 50 µM with HL-60.
On to `C/N=C(\S)N(C)CCNc1c2ccccc2nc2c(C(=O)NCCO)cccc12`, for which the IC50 in the experiment with NCI-H460 was 41.1 µM; in the experiment with HL-60 it was 27.4 µM.
Taken in the same sequence, the figures for `C/N=C(\S)N(C)CCNc1c2ccccc2nc2c(C(=O)NCCN(C)C)cccc12` were 2.2 µM and 1.4 µM.
Taken in the same sequence, the figures for `CCNC(=O)NCCNC(=O)c1cccc2c(NCCN(C)/C(S)=N/C)c3ccccc3nc12` were > 100 µM and > 100 µM.
Taken in the same sequence, the figures for `C/N=C(\S)N(C)CCNc1c2ccccc2nc2c(C(=O)NCCCCNC(=O)Nc3ccccc3)cccc12` were 3.1 µM and 0.39 µM.
`CNC(=S)N(C)CCNc1c2ccccc2nc2ccccc12`: the IC50 with NCI-H460 turned out to be 9.5 µM; with HL-60, 11.5 µM.
For the molecule `C/N=C(\S)N(C)CCNc1c2ccccc2nc2c(C(=O)NCCOC(C)=O)cccc12`, the IC50 was found to be 17.6 µM with NCI-H460 and 29.5 µM with HL-60.

What is called IC50 is the concentration that inhibits the measured activity by half. Low readings indicate greater potency in that assay, high ones weaker potency in that assay.

(Values after ChEMBL document CHEMBL1147824, “Synthesis, biological activity, and DNA-damage profile of platinum-threading intercalator conjugates designed to target adenine” (J Med Chem, 2006).)
